Screening results as filed in PubChem.
mIAP inh: blocks mouse intestinal alkaline phosphatase. purified mouse IAP, CDP-Star luminescence, 30 min. inhibition, % at 10 µM. 330,000 compounds, 0.2% hits. AID 2806;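 active = inhibition of at least 40% at 10 µM in the primary screen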;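 also: plate controls were DMSO with enzyme for no effect and no enzyme wells for full effect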
bIAP inhibitor: intestinal alkaline phosphatase (bovine) inhibition | purified bovine IAP, CDP-star luminescence, 30 min | inhibition, % at 20 µM | 190,000 tested, under 10 active;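 active = over 50% inhibition of intestinal alkaline phosphatase at 20 µM in the single-dose screen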
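test system = bovine IAP enzyme | medium = DEA buffer 100 mM, pH 9.8, with MgCl2 1.0 mM, ZnCl2 0.02 mM | detection = luminescence | dosing = single compound dose of 20 µM, 2% DMSO final | incubation = 30 min reaction at room temperature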
bIAP activator: increases bovine intestinal alkaline phosphatase activity; purified bovine IAP, CDP-star luminescence, 30 min; hits give high values; fold of DMSO-control signal, blank-subtracted; activation factor at 20 µM; 200,000 compounds, 0.17% hits;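 active = activation factor of 2 or more at 20 µM, a signal rise over negative controls twice the positive control's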
mIAP activ: mouse IAP activation; muIAP, CDP-Star luminescence, 30 min; hits give high values; 1 = vehicle-only enzyme signal, 0 = enzyme-free wells; activation factor at 10 µM; 330,000 compounds, 0.24% hits;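 active = activation factor of at least 2 at 20 µM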
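Assay system: mouse IAP enzyme; Reagent: CDP-Star chemiluminescent phosphatase substrate; Compound: DMSO-dissolved test compounds; Incubation: 30 min, room temperature; Technique: luminescence from enzymatic CDP-Star hydrolysis; Controls: DMSO-only wells and no-enzyme negative control.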
hIAP act: human IAP activation; P09923; purified human IAP, CDP-Star luminescence, 30 min; hits give high values; 1 = vehicle-only enzyme, 0 = enzyme-free background; activation factor at 10 µM; 330,000 compounds, 0.16% hits;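 active = activation factor of the enzyme at least 2-fold when tested at 20 µM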
Target sequence (P09923 whole entry, looked up): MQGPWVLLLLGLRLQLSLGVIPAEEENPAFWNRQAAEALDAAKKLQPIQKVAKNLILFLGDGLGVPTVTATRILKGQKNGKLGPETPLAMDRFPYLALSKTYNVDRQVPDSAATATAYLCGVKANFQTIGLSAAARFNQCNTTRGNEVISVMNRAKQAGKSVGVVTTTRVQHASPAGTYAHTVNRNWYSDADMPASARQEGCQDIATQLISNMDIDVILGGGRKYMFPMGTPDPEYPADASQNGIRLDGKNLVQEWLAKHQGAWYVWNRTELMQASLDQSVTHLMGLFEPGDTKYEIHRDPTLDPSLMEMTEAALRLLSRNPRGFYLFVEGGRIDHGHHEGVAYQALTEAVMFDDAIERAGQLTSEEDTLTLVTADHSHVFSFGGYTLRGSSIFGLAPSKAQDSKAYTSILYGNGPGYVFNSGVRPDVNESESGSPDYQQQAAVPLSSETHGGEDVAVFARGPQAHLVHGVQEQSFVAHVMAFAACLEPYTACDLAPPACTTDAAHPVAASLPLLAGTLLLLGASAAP
hIAP inh: human IAP inhibition. inhibition, % at 10 µM. 330,000 compounds, 0.12% hits. purified IAP, CDP-Star luminescence, 30 min;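 active = inhibition reaching a set limit with compound at 10 µM in the primary screen, cut at about 35% in these data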;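 also: plate controls were DMSO wells with enzyme for no effect and no-enzyme buffer wells for full effect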
* hit, by the source's call; i = inactive; / = not tested or not shown. The list is not random: actives were taken first. Their share in the collection is about 0.79%.

SMILES	mIAP inh	bIAP inhibitor	bIAP activator	mIAP activ	hIAP act	hIAP inh
CCOC(=O)c1ccc[n+](C(C)C(=O)c2ccc(-c3ccccc3)cc2)c1 (stereo not drawn)	-13	4	1	1.1	0.92	8
CC(C)CNC(=S)Nc1ccc(Oc2ccccc2)cc1	-116	5	0.9	2.2*	0.93	7
Cc1ccc(NC(=O)C2CC(=O)n3c(nc4ccccc43)N2)cc1 (stereo not drawn)	-99	-7	1.1	2	1.7	-68
C[C@H](CO)N1C[C@H](C)[C@@H](CN(C)S(=O)(=O)c2ccc(F)cc2)Oc2ccc(NC(=O)Nc3ccccc3)cc2C1=O	-144	/	/	2.4*	0.96	4
CC(Sc1nnc(-c2ccco2)o1)C(=O)Nc1ccc(OC(F)F)cc1 (stereo not drawn)	51*	/	/	0.49	1.1	-10
CC(=O)NNC(=S)Nc1cc(S(=O)(=O)N(C)C)ccc1C	6	2	1	0.94	1.8	-82
CCOC(=O)/C(C#N)=C/N1CCOCC1	2	/	/	0.98	1	-3
CSc1nsc(SC)c1NC(=O)OCCc1ccccn1	41*	11	0.9	0.59	0.98	2
COc1cccc(C(=O)OCC(=O)c2ccc(S(=O)(=O)N3CCCCC3)cc2)c1OC	-1	/	/	1	1.1	-13
S=C(Nc1ccc(N2CCOCC2)cc1)Nc1ccc2nc(-c3ccco3)c(-c3ccco3)nc2c1	45*	23	0.8	0.55	0.88	12
CCN1C(=O)/C(=C2\C=Cc3ccccc3N2CC)SC1=S	41*	25	0.7	0.59	0.7	30
O=C(Nc1cccc(Cl)c1)N1CCN2C(=O)c3ccccc3C12c1ccccc1 (stereo not drawn)	-108	-8	1.1	2.1*	0.83	17
S=C(NCCc1ccc(Cl)cc1)Nc1ccc(Cl)cc1Cl	-133	-1	1	2.3*	0.94	6
CCN(CC)c1ccc(-c2nc3cnccc3n2C)cc1	-6	-15	1.1	1.1	0.86	14
COC(=O)c1ccc(Oc2nc(NC(C)(C)C)nc(N3CCOCC3)n2)cc1	2	2	1	0.98	1.1	-7
COc1ccc(C2=NOC(Cn3nc(-c4ccccc4)cc3C(=O)NCc3ccc(C)cc3)C2)cc1 (stereo not drawn)	-231	/	/	3.3*	1.1	-8
CC[C@H](C)Cc1cn([C@@H](CCCCNC(=O)OC(C)(C)C)C(=O)NCCCCCCCCCCC(=O)N2CCN(C(=O)OC(C)(C)C)CC2)nn1	-119	/	/	2.2*	0.97	3
CCC(NC(=S)NCc1ccc(F)cc1)c1ccc(C(C)C)cc1 (stereo not drawn)	-315	/	/	4.1*	0.9	10
CCOC(=O)C(CC)Sc1nc2c(c(=O)[nH]c(=O)n2C)n1CCc1ccccc1 (stereo not drawn)	18	-183	2.8*	0.82	1.2	-16
CC1CCCCN1C(=O)CSc1nnc(Cc2ccccc2)n1C (stereo not drawn)	-2	-108	2.1*	1	0.88	12
Fc1ccccc1CNC(=S)Nc1cccc(C(F)(F)F)c1	-167	11	0.9	2.7*	0.78	22
O=S(=O)(c1ccc(-c2nnco2)cc1)N1CCCCC1	1	/	/	0.99	0.83	17
CN(C)c1ccc(N2C(=O)CSC2=S)cc1	47*	8	0.9	0.53	0.9	10
Nn1c(-c2ccccc2Cl)nnc1-c1ccccc1Cl	-1	-157	2.6*	1	0.95	5
Cc1ccc(NC(=O)Cc2csc(-c3ccccc3)n2)cc1F	-2	-2	1	1	0.65	36*
SMILES	mIAP inh	bIAP inhibitor	bIAP activator	mIAP activ	hIAP act	hIAP inh
NC(=O)CSc1n[nH]c(-c2ccco2)n1	2	/	/	0.98	1.1	-7
CCc1nc(SCc2cc(Cl)ccc2OC)n[nH]1	5	-33	1.3	0.95	0.84	16
Cc1ccccc1NS(=O)(=O)c1ccc(-c2ccc(=O)[nH]n2)o1	1	/	/	0.99	1	-4
O=C(N/N=C\c1ccc(O)c([N+](=O)[O-])c1)C1COc2ccccc2O1 (stereo not drawn)	4	/	/	0.96	1.1	-10
Cc1cccc(NC(=O)COC(=O)c2ccccc2-c2nc3ccccc3s2)c1C	0	-421	5.2*	1	0.89	11
Cc1ccc2cc(/C=N/NC(=O)c3ccccc3O)c(Cl)nc2c1	15	-107	2.1*	0.85	0.88	12
Fc1ccc(CNC(=S)NCc2ccc(F)cc2)cc1	-48	/	/	1.5	1	-3
NC(=O)C[C@@H]1N[C@]2(C(=O)Nc3ccccc32)[C@@H]2C(=O)N(C3CCCCC3)C(=O)[C@H]12	0	6	0.9	1	0.94	6
Cc1ccc(NC(=S)NC2CC3CCCC(C2)N3Cc2ccco2)cc1 (stereo not drawn)	-53	-11	1.1	1.5	1.1	-7
Cc1cc(C)c(C)c(C(=O)CSc2nnc(-c3ccc4[nH]c(C)c(C)c4c3)o2)c1C	-10	2	1	1.1	0.94	6
CC(C)n1cc(CN2CCC(n3nccc3NC(=O)C3CCCC3)CC2)cn1	-2	/	/	1	0.94	6
CCN(CC(=O)Nc1cccc(F)c1)Cc1nc2ccccc2c(=O)[nH]1	-7	-78	1.8	1.1	1.4	-43
S=C(NCc1ccccc1)NCc1cccc(CNC(=S)NCc2ccccc2)c1	-140	6	0.9	2.4*	0.94	6
C=CCc1ccc(OCCN2CCc3ccccc3C2)c(OC)c1	-10	-18	1.2	1.1	1.2	-25
Cc1ccc(NC(=O)C(Cc2ccccc2)n2cccc2)cc1 (stereo not drawn)	-28	/	/	1.3	1.1	-14
S=C(NCc1ccc2[nH]c3c(c2c1)CCCC3)Nc1ccccc1	-123	13	0.9	2.2*	1	0
CC(C)NC(=O)COC(=O)c1ccc(Cl)c(S(=O)(=O)N2CCCC2)c1	-8	6	0.9	1.1	1	-4
CS(=O)(=O)N1CCC(C(=O)Nc2cccc(F)c2)CC1	-5	/	/	1.1	1.1	-14
COc1ccc(CCNC(=O)CCCCC(=O)NCCc2ccc(OC)cc2)cc1	10	/	/	0.9	0.98	2
C#CCOCCOCCOCCNc1nc(N2CCN(C(=O)[C@H](Cc3cc4ccccc4[nH]3)n3cc([C@@H](N)C(C)CC)nn3)CC2)nc(N2CCN(C(=O)[C@H](CCCCN)n3cc([C@@H](N)CO)nn3)CC2)n1 (stereo partly drawn)	-8	-46	1.5	1.1	1	-2
CCCN1C(=O)c2ccc(C(=O)Nc3nccs3)cc2C1=O	-3	2	1	1	1.2	-22
Cc1ccc2nc(N3C(=O)C(O)=C(C(=O)c4ccc(C)o4)C3c3ccco3)sc2c1 (stereo not drawn)	50*	/	/	0.5	1.2	-22
CCC(C)N(C(=O)Cn1nnc2ccccc21)C(C(=O)Nc1ccc(F)cc1)c1cccc(OC)c1 (stereo not drawn)	-131	-30	1.3	2.3*	1.2	-16
Cc1nn(Cc2cccc(Oc3ccccc3)c2)c(C)c1NC(=O)NC12CC3CC(CC(C3)C1)C2	i	0	1	6.8*	0.96	4
O=C(O)CCCN1C(=O)/C(=C\c2ccco2)SC1=S	/	6	0.9	/	/	/
CC(NC(=O)c1cc2cc(F)ccc2[nH]1)c1ccccc1 (stereo not drawn)	-21	/	/	1.2	0.94	6
